Measured values from ChEMBL document CHEMBL1129686, “(S)-(-)-5-ethynyl-3-(1-methyl-2-pyrrolidinyl)pyridine maleate (SIB-1508Y): a novel anti-parkinsonian agent with selectivity for neuronal nicotinic acetylcholine receptors” (J Med Chem, 1996).
Several values for one entry are separate records, joined by “and”; a condition that tells them apart may be missing. Equal values may be shown once.

Columns and labels:
Rattus norvegicus = species on record: Rattus norvegicus; assay: The efficiency of the compound (300 micro M) to stimulate ([3H]DA) release; format: functional
[1] = molecular target: Muscarinic acetylcholine receptor; assay: Muscarinic acetylcholine receptor binding (rat cortical membranes) was determined by displacement of [3H]quinuclidinyl benzylate [3H]QNB)
[2] = molecular target: Neuronal nicotinic acetylcholine receptor; assay: Binding affinity at NAChRs was determined by measuring the displacement of ([3H]Nic) from a preparation of rat cortical membranes.; format: cell membranes, Membrane
[3] = molecular target: T1, Neuronal acetylcholine receptor; alpha3/beta4 (Homo sapiens, UniProt P30926+P32297); assay: The compound was tested on recombinant human alpha3-beta4 cell lines of Human embryonic kidney for nicotinic acetylcholine receptor agonist functional potency
Summary of the method: (§1)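 Stably transfected human recombinant NAChR cell lines: HEK293 for α2β4, α3β4, α4β4 and α4β2; human RD cells for fetal α1β1γδ muscle receptor. Agonist-evoked Ca2+ entry read as change in [Ca2+]i with fluo-3. Highest concentration tested 300 μM.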

[4] = molecular target: T2, Neuronal acetylcholine receptor; alpha4/beta4 (Homo sapiens, UniProt P30926+P43681); assay: The compound was tested on recombinant human alpha4-beta4 cell lines of Human embryonic kidney for nicotinic acetylcholine receptor agonist functional potency; summary of the method: as §1
Target sequence in this assay (P30926 whole entry): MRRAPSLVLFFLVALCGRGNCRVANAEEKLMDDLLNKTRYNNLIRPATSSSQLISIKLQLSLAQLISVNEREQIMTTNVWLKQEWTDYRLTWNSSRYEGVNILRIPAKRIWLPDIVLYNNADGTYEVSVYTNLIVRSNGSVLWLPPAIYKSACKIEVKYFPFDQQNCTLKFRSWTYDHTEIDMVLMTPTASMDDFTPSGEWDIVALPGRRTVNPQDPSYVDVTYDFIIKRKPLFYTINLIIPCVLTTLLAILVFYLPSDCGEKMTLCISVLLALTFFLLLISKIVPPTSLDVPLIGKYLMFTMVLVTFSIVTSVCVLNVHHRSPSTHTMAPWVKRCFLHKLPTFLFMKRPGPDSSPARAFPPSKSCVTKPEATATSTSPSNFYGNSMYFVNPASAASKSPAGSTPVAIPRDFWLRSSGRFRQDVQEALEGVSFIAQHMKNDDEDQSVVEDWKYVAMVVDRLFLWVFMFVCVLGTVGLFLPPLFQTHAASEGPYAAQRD
Target sequence in this assay (P43681 whole entry): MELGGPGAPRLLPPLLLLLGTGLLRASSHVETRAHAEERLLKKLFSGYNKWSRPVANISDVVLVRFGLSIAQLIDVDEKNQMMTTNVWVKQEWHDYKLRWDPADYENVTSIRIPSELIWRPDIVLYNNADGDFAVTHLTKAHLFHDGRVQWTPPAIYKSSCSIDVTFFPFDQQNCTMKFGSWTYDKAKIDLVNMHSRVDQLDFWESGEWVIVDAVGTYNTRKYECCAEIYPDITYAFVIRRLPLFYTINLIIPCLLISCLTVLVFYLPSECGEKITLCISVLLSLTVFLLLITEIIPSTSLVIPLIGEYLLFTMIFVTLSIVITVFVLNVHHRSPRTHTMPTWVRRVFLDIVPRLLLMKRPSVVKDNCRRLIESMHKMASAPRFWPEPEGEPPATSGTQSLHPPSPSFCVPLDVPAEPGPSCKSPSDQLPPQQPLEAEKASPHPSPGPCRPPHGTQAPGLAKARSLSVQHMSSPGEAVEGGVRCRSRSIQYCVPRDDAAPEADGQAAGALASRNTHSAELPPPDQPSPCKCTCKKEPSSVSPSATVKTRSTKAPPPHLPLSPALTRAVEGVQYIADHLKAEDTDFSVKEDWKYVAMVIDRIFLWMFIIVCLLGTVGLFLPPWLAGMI

[5] = molecular target: T3, Nicotinic acetylcholine receptor alpha2/beta4 (Homo sapiens, UniProt P30926+Q15822); assay: The compound was tested on recombinant human alpha2-beta4 cell lines of Human embryonic kidney for nicotinic acetylcholine receptor agonist functional potency; summary of the method: as §1
[6] = molecular target: Acetylcholine receptor; alpha1/beta1/delta/gamma (Homo sapiens, UniProt P02708+P07510+P11230+Q07001); assay: (§2) The compound was tested on recombinant human alpha-1-beta-1-gamma-delta cell lines of […] for nicotinic acetylcholine receptor agonist functional potency
[7] = molecular target: T1, Neuronal acetylcholine receptor; alpha3/beta4; assay: The compound was tested on recombinant human alpha3-beta4 cell lines of HUman embryonic kidney for nicotinic acetylcholine receptor agonist functional potency; summary of the method: as §1
[8] = molecular target: Neuronal acetylcholine receptor; alpha4/beta2 (Homo sapiens, UniProt P17787+P43681); assay: The compound was tested on recombinant human alpha4-beta2 cell lines of Human embryonic kidney for nicotinic acetylcholine receptor agonist functional potency; IA=inactive; summary of the method: as §1
[9] = molecular target: T3, Nicotinic acetylcholine receptor alpha2/beta4; assay: The compound was tested on recombinant human alpha2-beta4 cell lines of HUman embryonic kidney for nicotinic acetylcholine receptor agonist efficacy
[10] = molecular target: T2, Neuronal acetylcholine receptor; alpha4/beta4; assay: The compound was tested on recombinant human alpha4-beta4 cell lines of HUman embryonic kidney for nicotinic acetylcholine receptor agonist functional potency; summary of the method: as §1
Target sequence in this assay (P43681 whole entry, looked up): as the sequence (P43681 whole entry) above
Target sequence in this assay (P30926 whole entry, looked up): as the sequence (P30926 whole entry) above

[11] = molecular target: Muscle-type nicotinic acetylcholine receptor; assay: as §2

T3 sequence (P02708 whole entry): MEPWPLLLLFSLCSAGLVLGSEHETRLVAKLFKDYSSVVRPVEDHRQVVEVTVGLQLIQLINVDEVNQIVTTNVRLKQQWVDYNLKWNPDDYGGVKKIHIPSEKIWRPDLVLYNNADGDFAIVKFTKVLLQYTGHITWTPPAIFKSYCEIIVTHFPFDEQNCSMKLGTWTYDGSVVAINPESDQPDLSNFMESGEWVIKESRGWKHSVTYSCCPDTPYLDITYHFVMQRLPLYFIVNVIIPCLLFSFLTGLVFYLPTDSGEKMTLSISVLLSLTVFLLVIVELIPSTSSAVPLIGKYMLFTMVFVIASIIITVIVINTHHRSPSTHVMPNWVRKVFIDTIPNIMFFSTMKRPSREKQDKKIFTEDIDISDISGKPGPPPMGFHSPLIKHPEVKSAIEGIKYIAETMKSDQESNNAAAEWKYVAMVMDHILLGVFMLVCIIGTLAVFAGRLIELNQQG
T3 sequence (P30926 whole entry): as the sequence (P30926 whole entry) above
T1 sequence (P30926 whole entry): as above
T1 sequence (P32297 whole entry): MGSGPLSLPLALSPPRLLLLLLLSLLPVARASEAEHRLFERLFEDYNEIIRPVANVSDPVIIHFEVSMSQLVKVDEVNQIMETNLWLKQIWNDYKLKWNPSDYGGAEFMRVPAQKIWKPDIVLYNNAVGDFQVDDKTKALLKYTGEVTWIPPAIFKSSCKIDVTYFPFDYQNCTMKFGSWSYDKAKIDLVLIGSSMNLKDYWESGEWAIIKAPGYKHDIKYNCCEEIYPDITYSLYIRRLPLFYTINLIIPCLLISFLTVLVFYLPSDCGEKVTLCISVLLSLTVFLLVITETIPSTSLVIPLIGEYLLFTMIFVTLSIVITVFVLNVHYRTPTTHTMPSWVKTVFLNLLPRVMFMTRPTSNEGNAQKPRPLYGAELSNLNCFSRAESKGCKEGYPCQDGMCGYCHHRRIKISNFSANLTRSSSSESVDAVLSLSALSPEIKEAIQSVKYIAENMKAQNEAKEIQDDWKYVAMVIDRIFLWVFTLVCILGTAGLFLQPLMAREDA
Chain of Acetylcholine receptor; alpha1/beta1/delta/gamma (P02708 whole entry): as the sequence (P02708 whole entry) above
Chain of Acetylcholine receptor; alpha1/beta1/delta/gamma (P07510 whole entry): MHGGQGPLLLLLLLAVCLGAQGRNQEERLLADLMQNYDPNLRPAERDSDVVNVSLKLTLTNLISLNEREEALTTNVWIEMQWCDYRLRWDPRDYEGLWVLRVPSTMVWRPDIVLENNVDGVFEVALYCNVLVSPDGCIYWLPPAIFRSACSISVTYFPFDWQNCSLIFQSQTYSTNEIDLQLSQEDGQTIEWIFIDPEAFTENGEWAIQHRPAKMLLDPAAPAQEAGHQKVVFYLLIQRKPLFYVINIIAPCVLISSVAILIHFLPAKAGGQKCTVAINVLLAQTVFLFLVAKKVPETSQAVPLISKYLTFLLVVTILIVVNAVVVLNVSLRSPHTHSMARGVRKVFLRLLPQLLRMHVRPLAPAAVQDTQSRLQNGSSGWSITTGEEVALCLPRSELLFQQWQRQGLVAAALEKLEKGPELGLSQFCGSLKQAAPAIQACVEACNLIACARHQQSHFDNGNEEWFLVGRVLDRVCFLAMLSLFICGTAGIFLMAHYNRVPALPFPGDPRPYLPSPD
Chain of Acetylcholine receptor; alpha1/beta1/delta/gamma (P11230 whole entry): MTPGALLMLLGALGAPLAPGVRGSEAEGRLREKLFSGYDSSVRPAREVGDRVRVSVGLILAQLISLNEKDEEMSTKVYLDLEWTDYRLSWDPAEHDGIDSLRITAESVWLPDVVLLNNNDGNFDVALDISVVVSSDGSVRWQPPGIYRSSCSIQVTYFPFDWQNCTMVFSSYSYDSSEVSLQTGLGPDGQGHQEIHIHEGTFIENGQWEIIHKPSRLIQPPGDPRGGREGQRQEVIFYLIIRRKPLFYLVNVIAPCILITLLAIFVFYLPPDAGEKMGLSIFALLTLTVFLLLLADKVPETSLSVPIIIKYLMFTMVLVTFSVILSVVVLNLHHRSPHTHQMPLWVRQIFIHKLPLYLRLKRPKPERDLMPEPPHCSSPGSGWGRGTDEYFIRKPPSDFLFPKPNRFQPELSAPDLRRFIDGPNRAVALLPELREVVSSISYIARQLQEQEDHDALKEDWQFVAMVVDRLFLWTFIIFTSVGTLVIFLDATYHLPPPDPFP
Chain of Acetylcholine receptor; alpha1/beta1/delta/gamma (Q07001 whole entry): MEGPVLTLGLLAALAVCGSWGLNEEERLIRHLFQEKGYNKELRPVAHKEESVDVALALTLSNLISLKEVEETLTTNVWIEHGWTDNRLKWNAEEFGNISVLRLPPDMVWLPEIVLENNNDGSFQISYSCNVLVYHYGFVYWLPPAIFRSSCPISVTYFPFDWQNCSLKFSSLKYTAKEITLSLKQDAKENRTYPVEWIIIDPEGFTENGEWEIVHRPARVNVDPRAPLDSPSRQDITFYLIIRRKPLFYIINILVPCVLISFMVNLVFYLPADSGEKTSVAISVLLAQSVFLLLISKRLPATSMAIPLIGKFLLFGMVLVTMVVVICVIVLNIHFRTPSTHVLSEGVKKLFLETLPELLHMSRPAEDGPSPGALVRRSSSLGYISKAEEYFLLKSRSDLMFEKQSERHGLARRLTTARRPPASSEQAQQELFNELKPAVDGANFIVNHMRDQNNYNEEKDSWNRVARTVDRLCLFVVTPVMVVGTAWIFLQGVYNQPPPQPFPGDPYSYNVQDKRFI
Chain of Neuronal acetylcholine receptor; alpha4/beta2 (P17787 whole entry): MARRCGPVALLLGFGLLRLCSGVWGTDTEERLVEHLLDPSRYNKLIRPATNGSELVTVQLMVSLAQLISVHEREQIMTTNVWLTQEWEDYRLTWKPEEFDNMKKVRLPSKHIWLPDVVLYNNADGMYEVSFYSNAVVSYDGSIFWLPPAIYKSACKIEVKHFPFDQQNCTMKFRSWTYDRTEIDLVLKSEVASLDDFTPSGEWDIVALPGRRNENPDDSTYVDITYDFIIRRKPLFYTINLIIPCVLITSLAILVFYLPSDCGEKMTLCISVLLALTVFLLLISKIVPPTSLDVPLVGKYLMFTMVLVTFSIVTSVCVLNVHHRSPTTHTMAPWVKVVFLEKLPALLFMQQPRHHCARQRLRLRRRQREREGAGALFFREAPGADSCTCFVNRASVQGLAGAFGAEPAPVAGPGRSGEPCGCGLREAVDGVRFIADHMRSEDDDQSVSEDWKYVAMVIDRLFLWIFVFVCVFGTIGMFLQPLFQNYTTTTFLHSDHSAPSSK
Chain of Neuronal acetylcholine receptor; alpha4/beta2 (P43681 whole entry): as the sequence (P43681 whole entry) above

Compound	Release (Rattus norvegicus) [%]	IC50 [1] [µM]	IC50 [2] [µM]	EC50 [3]	EC50 [4]	EC50 [5]	EC50 [6]	EC50 [7] [µM]	EC50 [8]	Efficacy [9] [%]	EC50 [10]	EC50 [11] [µM]
CCc1cncc(C2CCCN2C)c1 (stereo not given)	27.5	5.8	0.011	–	–	–	–	–	–	–	–	–
C#Cc1cncc(C2CCCN2C)c1 (stereo not given)	143	10.1	0.0046	41 µM and 34 µM	25 µM and 23 µM	15 µM and 39 µM	52 µM and 53 µM	–	–	–	–	–
C#Cc1cncc([C@H]2CCCN2C)c1	55	4.5	0.075	68 µM	–	29 µM	–	68	Not Active	9	31 µM and 8 µM	–
CN1CCCC1c1cncc(Br)c1 (stereo not given)	69	1.6	0.019	–	–	–	–	–	–	–	–	–
C#Cc1cncc([C@@H]2CCCN2C)c1 [ALTINICLINE]	163	8.9	0.003	23 µM and 52 µM	9 µM and 26 µM	5 µM and 49 µM	–	–	–	–	–	–
CN1CCC[C@H]1c1cccnc1 [NICOTINE]	–	–	–	–	–	10 µM	–	–	–	–	–	65
